Measurements reported in ChEMBL document CHEMBL3112433, “Synthesis and antimicrobial activities of novel 1,2,4-triazolo [3,4-a] phthalazine derivatives” (2014).
Converted amounts (≈) assume the structure as drawn.

What was measured:
Type in all cases: functional
[1] = system: Stenotrophomonas maltophilia; test: Antimicrobial activity against Stenotrophomonas maltophilia after 24 hrs by broth microdilution method
Outline: (§1)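 MICs determined by two-fold broth microdilution following CLSI guidelines (M100-S22), with compound concentrations of […] in the well. Every well except the blank was inoculated with the test bacterium and incubated at 37 °C for 24 h. MIC was taken as the lowest concentration with no visible growth.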

Escherichia coli = test: Antimicrobial activity against Escherichia coli after 24 hrs by broth microdilution method; outline: as §1
Bacillus subtilis = test: Antimicrobial activity against Bacillus subtilis after 24 hrs by broth microdilution method; outline: as §1
Acinetobacter baumannii = test: Antimicrobial activity against Acinetobacter baumannii after 24 hrs by broth microdilution method; outline: as §1
Staphylococcus aureus = test: Antimicrobial activity against Staphylococcus aureus after 24 hrs by broth microdilution method; outline: as §1
Candida albicans = test: Antimicrobial activity against Candida albicans after 24 hrs by broth microdilution method

| SMILES | MIC [1] | MIC (Escherichia coli) | MIC (Bacillus subtilis) | MIC (Acinetobacter baumannii) | MIC (Staphylococcus aureus) | MIC (Candida albicans) |
| --- | --- | --- | --- | --- | --- | --- |
| Clc1ccc(Nc2nn3cnnc3c3ccccc23)cc1 | > 128 µg/mL | > 128 µg/mL | > 128 µg/mL | > 128 µg/mL | 32 µg/mL (≈ 108 µM) | > 128 µg/mL |
| C[C@H]1COc2c(N3CCN(C)CC3)c(F)cc3c(=O)c(C(=O)O)cn1c23.C[C@H]1COc2c(N3CCN(C)CC3)c(F)cc3c(=O)c(C(=O)O)cn1c23.O [LEVOFLOXACIN] | 0.5 µg/mL | 0.25 µg/mL | 1 µg/mL | 0.25 µg/mL | 0.5 µg/mL |  |
| Cc1ccc(Nc2nn3cnnc3c3ccccc23)cc1 | > 128 µg/mL | > 128 µg/mL | > 128 µg/mL | > 128 µg/mL | 32 µg/mL (≈ 116 µM) | > 128 µg/mL |
| c1ccc(-c2nnc3c4ccccc4c(N4CCNCC4)nn23)cc1 | 32 µg/mL (≈ 96.9 µM) | 128 µg/mL (≈ 387 µM) | 64 µg/mL (≈ 194 µM) | 64 µg/mL (≈ 194 µM) | 32 µg/mL (≈ 96.9 µM) | 32 µg/mL (≈ 96.9 µM) |
| Fc1ccc(Nc2nn3cnnc3c3ccccc23)cc1 | > 128 µg/mL | > 128 µg/mL | > 128 µg/mL | > 128 µg/mL | 64 µg/mL (≈ 229 µM) | > 128 µg/mL |
| Cc1nnc2c3ccccc3c(Nc3ccccc3Cl)nn12 | > 128 µg/mL | > 128 µg/mL | > 128 µg/mL | > 128 µg/mL | 32 µg/mL (≈ 103 µM) | > 128 µg/mL |
| Fc1ccc(Nc2nn3c(-c4ccccc4)nnc3c3ccccc23)cc1 | > 128 µg/mL | > 128 µg/mL | > 128 µg/mL | > 128 µg/mL | 16 µg/mL (≈ 45 µM) | > 128 µg/mL |
| OC(Cn1cncn1)(Cn1cncn1)c1ccc(F)cc1F [FLUCONAZOLE] |  |  |  |  |  | 1 µg/mL (≈ 3.27 µM) |
| COc1ccc(Nc2nn3cnnc3c3ccccc23)cc1 | > 128 µg/mL | > 128 µg/mL | > 128 µg/mL | > 128 µg/mL | 128 µg/mL (≈ 439 µM) | > 128 µg/mL |
| COc1ccc(Nc2nn3c(C)nnc3c3ccccc23)cc1 | > 128 µg/mL | > 128 µg/mL | > 128 µg/mL | > 128 µg/mL | 16 µg/mL (≈ 52.4 µM) | > 128 µg/mL |
| Cc1ccc(Nc2nn3c(C)nnc3c3ccccc23)cc1 | > 128 µg/mL | > 128 µg/mL | > 128 µg/mL | > 128 µg/mL | 64 µg/mL (≈ 221 µM) | > 128 µg/mL |
| c1ccc2c(c1)c(N1CCNCC1)nn1cnnc21 | > 128 µg/mL | > 128 µg/mL | > 128 µg/mL | > 128 µg/mL | > 128 µg/mL | > 128 µg/mL |
| Cc1nnc2c3ccccc3c(N3CC(C)CC(C)C3)nn12 (stereo not drawn) | > 128 µg/mL | > 128 µg/mL | 64 µg/mL (≈ 217 µM) | > 128 µg/mL | 32 µg/mL (≈ 108 µM) | > 128 µg/mL |
| Cc1ccc(Nc2nn3c(-c4ccccc4)nnc3c3ccccc23)cc1 | > 128 µg/mL | > 128 µg/mL | > 128 µg/mL | > 128 µg/mL | 32 µg/mL (≈ 91.1 µM) | > 128 µg/mL |
